Laboratory results reported in ChEMBL document CHEMBL1137942, “Design, synthesis, and biological activity of novel, potent, and selective (benzoylaminomethyl)thiophene sulfonamide inhibitors of c-Jun-N-terminal kinase” (J Med Chem, 2004).
Calls of active or inactive are those of the source. No cut-off for these calls is given here.

How the values were obtained:
[1] = target: Mitogen-activated protein kinase 14 (Homo sapiens) (UniProt Q16539); assay: Percentage activity of human SAPK2a in the presence of 10 uM of compound and 10 uM of ATP in comparison with control
[2] = target: 3-phosphoinositide-dependent protein kinase 1 (Homo sapiens) (UniProt O15530); assay: Percentage activity of human PDK1 in the presence of 10 uM of compound and 10 uM of ATP in comparison with control
[3] = target: RAC-gamma serine/threonine-protein kinase (Homo sapiens) (UniProt Q9Y243); assay: Percentage activity of human PKB gamma in the presence of 10uM of compound and 10uM of ATP in comparison with control
[4] = target: Inhibitor of nuclear factor kappa-B kinase subunit alpha (Homo sapiens) (UniProt O15111); assay: Percentage activity of human IKK alpha in the presence of 10 uM of compound and 10 uM of ATP in comparison with control
[5] = target: Serine/threonine-protein kinase N2 (Homo sapiens) (UniProt Q16513); assay: Percentage activity of human PRK2 in the presence of 10 uM of compound and 10 uM of ATP in comparison with control
[6] = target: Protein kinase C epsilon type (Homo sapiens) (UniProt Q02156); assay: Percentage activity of human PKC epsilon in the presence of 10 uM of compound and 10 uM of ATP in comparison with control
[7] = target: Mitogen-activated protein kinase 13 (Homo sapiens) (UniProt O15264); assay: Percentage activity of human SAPK4 in the presence of 10 uM of compound and 10 uM of ATP in comparison with control
[8] = target: MAP kinase-activated protein kinase 2 (Homo sapiens) (UniProt P49137); assay: Percentage activity of human MAPKAP-K2 in the presence of 10uM of compound and 10uM of ATP in comparison with control
[9] = target: Protein kinase C beta type (Homo sapiens) (UniProt P05771); assay: Percentage activity of human PKC betaII -His in the presence of 10 uM of compound and 10 uM of ATP in comparison with control
[10] = target: Cyclin-dependent kinase 2/cyclin A (Homo sapiens) (UniProt P24941+P20248+P78396); assay: Percentage activity of human CDK2 (with cyclin A) in the presence of 10 uM of compound and 10 uM of ATP in comparison with control; format: protein-complex assay
[11] = target: Cyclin-dependent kinase 2/cyclin E (Homo sapiens) (UniProt P24864+P24941+O96020); assay: Percentage activity of human CDK2 (with cyclin E) in the presence of 10 uM of compound and 10 uM of ATP in comparison with control; format: protein-complex assay
[12] = target: Tyrosine-protein kinase ABL1 (Mus musculus) (UniProt P00520); assay: Percentage activity of mouse Abl in the presence of 10 uM of compound and 10 uM of ATP in comparison with control
Homo sapiens = species on record: Homo sapiens; assay: Percentage activity of human Rsk2 in the presence of 10 uM of compound and 10 uM of ATP in comparison with control
[13] = target: Fibroblast growth factor receptor 3 (Homo sapiens) (UniProt P22607); assay: Percentage activity of human FGFR3 in the presence of 10 uM of compound and 10 uM of ATP in comparison with control
[14] = target: Tyrosine-protein kinase ABL2 (Mus musculus) (UniProt Q4JIM5); assay: Percentage activity of mouse Arg in the presence of 10 uM of compound and 10 uM of ATP in comparison with control
[15] = target: Protein kinase C theta type (Homo sapiens) (UniProt Q04759); assay: Percentage activity of human PKC theta in the presence of 10 uM of compound and 10 uM of ATP in comparison with control
[16] = target: CDK3/cyclin E (Homo sapiens) (UniProt P24864+O96020+Q00526); assay: Percentage activity of human CDK3 (with cyclin E) in the presence of 10 uM of compound and 10 uM of ATP in comparison with control; format: protein-complex assay
[17] = target: Tyrosine-protein kinase Yes (Homo sapiens) (UniProt P07947); assay: Percentage activity of human Yes in the presence of 10 uM of compound and 10 uM of ATP in comparison with control
[18] = target: Cytoplasmic tyrosine-protein kinase BMX (Homo sapiens) (UniProt P51813); assay: Percentage activity of human Bmx in the presence of 10uM of compound and 10uM of ATP in comparison with control
[19] = target: Serine/threonine-protein kinase PAK 2 (Homo sapiens) (UniProt Q13177); assay: Percentage activity of human PAK2 in the presence of 10 uM of compound and 10 uM of ATP in comparison with control
[20] = target: Casein kinase II (Homo sapiens) (UniProt P67870+P68400+P19784); assay: Percentage activity of human CK2 in the presence of 10 uM of compound and 10 uM of ATP in comparison with control; format: protein-complex assay
[21] = target: Ca2+/calmodulin-dependent protein kinase II (CaM kinase II) (Rattus norvegicus) (UniProt P11275+P08413+P15791+P11730); assay: Percentage activity of rat CaMKII in the presence of 10uM of compound and 10uM of ATP in comparison with control; format: protein assay
[22] = target: Dual specificity mitogen-activated protein kinase kinase 7 (Homo sapiens) (UniProt O14733); assay: Percentage activity of human MKK7 beta in the presence of 10 uM of compound and 10 uM of ATP in comparison with control
SCG [23] = assay: Cell activity of JNK inhibitors in neuronal apoptosis assay in SCG cells, percentage rescued neurons at 3uM compound concentration after 24 hours; format: functional, Rattus norvegicus
SCG [24] = assay: Cell activity of JNK inhibitors in neuronal apoptosis assay in SCG cells, percentage rescued neurons at 1 uM compound concentration after 24 hours; format: functional, cell-based; settings: Rattus norvegicus
SCG [25] = assay: Cell activity of JNK inhibitors in neuronal apoptosis assay in SCG cells, percentage rescued neurons at 1uM compound concentration after 48 hours; format: functional, Rattus norvegicus
In short: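 They were cultured in Leibowitz medium with 5% rat serum, 0.75 µg/mL NGF 7S and arabinosine C 10^-5 M. On day 4, medium was switched to 10 µg/mL anti-NGF antibody without NGF or AraC, with inhibitor in 1% DMSO. After 24 h, cells were refed initial medium minus AraC. After another 24 h, viability was read by MTT (0.5 mg/mL, 30 min, 37 °C), OD 590 nm.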

Saccharomyces cerevisiae = assay: Percentage activity of yeast CK1 in the presence of 10 uM of compound and 10 uM of ATP in comparison with control
[26] = target: Mitogen-activated protein kinase 11 (Homo sapiens) (UniProt Q15759); assay: Percentage activity of human SAPK2b in the presence of 10 uM of compound and 10 uM of ATP in comparison with control
[27] = target: Mitogen-activated protein kinase 9, JNK2 (Homo sapiens) (UniProt P45984); assay: Percentage activity of human JNK2a2 in the presence of 10 uM of compound and 10 uM of ATP in comparison with control
Chain of Mitogen-activated protein kinase 9, JNK2 (Homo sapiens) (P45984 whole entry, looked up): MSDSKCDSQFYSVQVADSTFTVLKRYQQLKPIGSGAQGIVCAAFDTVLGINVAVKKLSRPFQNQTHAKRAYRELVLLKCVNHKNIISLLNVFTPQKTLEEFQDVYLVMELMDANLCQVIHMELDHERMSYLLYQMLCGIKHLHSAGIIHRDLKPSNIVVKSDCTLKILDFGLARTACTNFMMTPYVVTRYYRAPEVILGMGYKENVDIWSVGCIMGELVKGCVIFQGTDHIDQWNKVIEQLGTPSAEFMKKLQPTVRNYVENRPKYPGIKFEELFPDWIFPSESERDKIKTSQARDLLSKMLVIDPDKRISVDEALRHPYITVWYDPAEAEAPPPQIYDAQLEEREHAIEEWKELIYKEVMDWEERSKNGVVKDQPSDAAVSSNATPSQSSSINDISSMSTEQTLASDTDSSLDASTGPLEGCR

Chain of Cytoplasmic tyrosine-protein kinase BMX (Homo sapiens) (P51813 whole entry): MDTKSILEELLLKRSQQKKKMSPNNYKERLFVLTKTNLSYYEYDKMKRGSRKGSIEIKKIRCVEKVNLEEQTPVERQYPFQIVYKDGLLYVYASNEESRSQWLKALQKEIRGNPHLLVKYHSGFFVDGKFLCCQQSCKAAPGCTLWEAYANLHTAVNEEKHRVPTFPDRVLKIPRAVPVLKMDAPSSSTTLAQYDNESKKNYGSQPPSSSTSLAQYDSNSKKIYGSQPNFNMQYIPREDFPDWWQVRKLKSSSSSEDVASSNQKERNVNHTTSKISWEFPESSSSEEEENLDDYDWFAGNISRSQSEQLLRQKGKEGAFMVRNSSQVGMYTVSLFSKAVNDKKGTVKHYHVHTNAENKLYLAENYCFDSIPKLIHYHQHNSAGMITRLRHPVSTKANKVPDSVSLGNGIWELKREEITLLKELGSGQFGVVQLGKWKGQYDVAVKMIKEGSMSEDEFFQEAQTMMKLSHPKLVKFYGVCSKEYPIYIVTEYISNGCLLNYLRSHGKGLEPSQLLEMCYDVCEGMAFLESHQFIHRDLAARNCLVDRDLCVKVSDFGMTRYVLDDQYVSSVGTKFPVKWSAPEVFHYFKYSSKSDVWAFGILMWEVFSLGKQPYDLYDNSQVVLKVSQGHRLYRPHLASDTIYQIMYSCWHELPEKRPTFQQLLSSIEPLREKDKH
Chain of Mitogen-activated protein kinase 13 (Homo sapiens) (O15264 whole entry): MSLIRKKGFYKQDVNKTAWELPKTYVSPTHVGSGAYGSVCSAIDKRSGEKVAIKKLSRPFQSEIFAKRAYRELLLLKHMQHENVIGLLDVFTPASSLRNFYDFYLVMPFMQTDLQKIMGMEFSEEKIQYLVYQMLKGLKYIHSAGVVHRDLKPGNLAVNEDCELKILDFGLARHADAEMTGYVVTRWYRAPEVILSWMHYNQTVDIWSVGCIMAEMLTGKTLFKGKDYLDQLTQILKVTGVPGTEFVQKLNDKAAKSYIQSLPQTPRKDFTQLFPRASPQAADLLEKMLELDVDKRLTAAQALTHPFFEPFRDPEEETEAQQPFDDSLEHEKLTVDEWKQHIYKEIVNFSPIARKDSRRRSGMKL
Chain of 3-phosphoinositide-dependent protein kinase 1 (Homo sapiens) (O15530 whole entry): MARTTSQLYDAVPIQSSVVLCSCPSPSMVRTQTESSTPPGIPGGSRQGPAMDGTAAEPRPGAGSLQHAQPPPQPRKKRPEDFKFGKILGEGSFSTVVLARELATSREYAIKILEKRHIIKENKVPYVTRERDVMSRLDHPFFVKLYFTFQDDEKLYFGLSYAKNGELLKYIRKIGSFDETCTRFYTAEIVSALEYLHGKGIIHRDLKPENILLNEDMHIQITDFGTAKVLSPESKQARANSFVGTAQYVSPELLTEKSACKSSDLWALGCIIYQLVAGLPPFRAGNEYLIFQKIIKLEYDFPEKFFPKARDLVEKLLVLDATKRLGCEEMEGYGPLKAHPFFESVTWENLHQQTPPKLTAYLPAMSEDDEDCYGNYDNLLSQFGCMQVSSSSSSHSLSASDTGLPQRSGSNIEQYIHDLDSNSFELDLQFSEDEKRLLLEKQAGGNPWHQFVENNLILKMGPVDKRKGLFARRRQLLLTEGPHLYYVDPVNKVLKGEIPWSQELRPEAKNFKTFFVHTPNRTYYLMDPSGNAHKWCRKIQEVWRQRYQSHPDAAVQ
Chain of Tyrosine-protein kinase Yes (Homo sapiens) (P07947 2-543 limits assumed): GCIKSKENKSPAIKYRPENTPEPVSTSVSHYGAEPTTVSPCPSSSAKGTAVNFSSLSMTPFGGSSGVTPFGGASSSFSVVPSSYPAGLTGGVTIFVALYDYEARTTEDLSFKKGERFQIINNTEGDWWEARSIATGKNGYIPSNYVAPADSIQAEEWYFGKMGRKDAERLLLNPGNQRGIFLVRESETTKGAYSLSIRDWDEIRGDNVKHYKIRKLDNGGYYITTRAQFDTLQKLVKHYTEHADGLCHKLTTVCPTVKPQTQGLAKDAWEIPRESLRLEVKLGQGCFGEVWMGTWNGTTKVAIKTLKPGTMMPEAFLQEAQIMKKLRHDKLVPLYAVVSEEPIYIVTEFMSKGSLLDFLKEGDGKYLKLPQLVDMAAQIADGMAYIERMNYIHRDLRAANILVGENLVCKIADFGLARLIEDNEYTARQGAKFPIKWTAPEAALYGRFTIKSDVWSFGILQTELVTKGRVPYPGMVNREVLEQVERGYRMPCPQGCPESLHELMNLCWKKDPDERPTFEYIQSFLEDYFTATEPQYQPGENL
Chain of Protein kinase C theta type (Homo sapiens) (Q04759 whole entry, looked up): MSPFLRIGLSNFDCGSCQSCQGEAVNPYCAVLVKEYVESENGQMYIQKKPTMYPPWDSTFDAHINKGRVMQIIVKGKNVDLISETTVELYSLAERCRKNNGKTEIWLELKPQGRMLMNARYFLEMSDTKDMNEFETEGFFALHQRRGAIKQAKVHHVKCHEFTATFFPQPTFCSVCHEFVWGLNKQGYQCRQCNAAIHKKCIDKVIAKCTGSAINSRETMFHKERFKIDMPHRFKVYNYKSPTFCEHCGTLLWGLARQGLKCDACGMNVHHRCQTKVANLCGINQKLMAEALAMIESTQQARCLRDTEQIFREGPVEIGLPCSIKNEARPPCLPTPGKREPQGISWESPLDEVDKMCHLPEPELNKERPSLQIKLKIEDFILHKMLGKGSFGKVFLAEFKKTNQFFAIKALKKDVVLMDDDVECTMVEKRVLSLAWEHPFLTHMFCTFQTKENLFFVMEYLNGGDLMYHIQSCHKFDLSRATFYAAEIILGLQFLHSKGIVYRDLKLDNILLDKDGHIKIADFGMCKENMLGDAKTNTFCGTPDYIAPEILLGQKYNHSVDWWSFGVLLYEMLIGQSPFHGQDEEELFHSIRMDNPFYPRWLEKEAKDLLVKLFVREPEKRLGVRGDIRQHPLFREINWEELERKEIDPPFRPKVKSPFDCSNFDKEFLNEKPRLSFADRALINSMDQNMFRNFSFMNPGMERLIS
Chain of RAC-gamma serine/threonine-protein kinase (Homo sapiens) (Q9Y243 whole entry): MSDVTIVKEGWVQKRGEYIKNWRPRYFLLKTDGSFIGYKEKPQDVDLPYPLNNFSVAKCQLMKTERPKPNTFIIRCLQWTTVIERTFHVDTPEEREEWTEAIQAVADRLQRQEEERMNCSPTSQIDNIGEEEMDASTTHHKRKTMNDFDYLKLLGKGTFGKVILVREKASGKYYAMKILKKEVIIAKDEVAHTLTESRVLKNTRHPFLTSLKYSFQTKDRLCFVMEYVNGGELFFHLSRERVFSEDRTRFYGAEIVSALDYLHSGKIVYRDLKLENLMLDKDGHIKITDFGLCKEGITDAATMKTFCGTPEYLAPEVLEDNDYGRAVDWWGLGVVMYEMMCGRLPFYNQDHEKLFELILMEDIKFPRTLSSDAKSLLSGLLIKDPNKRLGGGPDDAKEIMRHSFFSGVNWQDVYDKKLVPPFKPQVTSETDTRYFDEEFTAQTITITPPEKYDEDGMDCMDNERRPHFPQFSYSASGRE
Chain of Serine/threonine-protein kinase N2 (Homo sapiens) (Q16513 whole entry, looked up): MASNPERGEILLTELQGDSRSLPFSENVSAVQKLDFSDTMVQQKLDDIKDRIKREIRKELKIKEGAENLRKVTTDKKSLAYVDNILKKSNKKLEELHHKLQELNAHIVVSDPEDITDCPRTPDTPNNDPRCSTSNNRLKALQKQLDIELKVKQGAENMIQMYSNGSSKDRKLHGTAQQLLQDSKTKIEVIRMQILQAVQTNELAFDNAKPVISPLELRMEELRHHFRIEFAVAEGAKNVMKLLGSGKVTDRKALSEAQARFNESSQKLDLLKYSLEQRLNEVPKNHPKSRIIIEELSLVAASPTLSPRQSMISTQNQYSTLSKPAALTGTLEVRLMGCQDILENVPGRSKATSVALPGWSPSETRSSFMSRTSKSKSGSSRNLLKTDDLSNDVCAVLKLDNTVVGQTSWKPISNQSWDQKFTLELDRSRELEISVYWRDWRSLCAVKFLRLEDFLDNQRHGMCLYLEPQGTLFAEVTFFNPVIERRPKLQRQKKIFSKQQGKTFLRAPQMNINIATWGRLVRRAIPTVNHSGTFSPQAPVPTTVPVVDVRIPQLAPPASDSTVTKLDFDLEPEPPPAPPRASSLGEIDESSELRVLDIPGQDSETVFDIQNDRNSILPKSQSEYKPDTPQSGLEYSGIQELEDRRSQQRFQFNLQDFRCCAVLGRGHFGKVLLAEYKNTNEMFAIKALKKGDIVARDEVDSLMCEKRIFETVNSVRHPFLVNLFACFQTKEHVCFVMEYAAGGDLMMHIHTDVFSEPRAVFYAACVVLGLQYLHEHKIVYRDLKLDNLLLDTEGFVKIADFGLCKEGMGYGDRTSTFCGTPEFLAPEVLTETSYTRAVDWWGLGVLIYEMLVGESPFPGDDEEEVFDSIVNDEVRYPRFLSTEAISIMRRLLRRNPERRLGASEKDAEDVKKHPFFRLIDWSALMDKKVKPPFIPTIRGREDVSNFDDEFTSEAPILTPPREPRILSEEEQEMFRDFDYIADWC

O=C(NCc1ccc(S(=O)(=O)N2CCC(n3nnc4ccccc43)CC2)s1)c1ccc(Cl)cc1
Activity [1]: 77% | Activity [2]: 98% | Activity [3]: 76% | Activity [4]: 92% | Activity [5]: 92% | Activity [6]: 95% | Activity [7]: 101% | Activity [8]: 74% | Activity [9]: 88% | Activity [10]: 99% | Activity [11]: 94% | Activity [12]: 80% | Activity (Homo sapiens): 77% | Activity [13]: 76% | Activity [14]: 91% | Activity [15]: 113% | Activity [16]: 97% | Activity [17]: 61% | Activity [18]: 88% | Activity [19]: 88% | Activity [20]: 99% | Activity [21]: 93% | Activity [22]: 121% | Rescued neurons (SCG [23]): 22.9% | Rescued neurons (SCG [24]): inactive | Rescued neurons (SCG [25]): 2.2% | Activity (Saccharomyces cerevisiae): 85% | Activity [26]: 100% | Activity [27]: 16%
